One may read the ED50 as the midpoint of the dose-response relation. Read a high ED50 as weaker potency. Usually LD50 stands for the dose at which mortality reaches 50%.

The subject of data set [1] is Mus musculus. Briefly: ED50 value was evaluated for analgesic activity by phenylquinone-induced writhing test in mice on peroral administration. In kind it is functional. Particulars: po. The procedure, abridged: (§1)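 Female ddN mice, 5 to 15 per dose, given drug orally in 0.5% aqueous tragacanth. Writhing was induced by ip phenylquinone (0.03%), and writhes were counted over 15 min.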
For orientation: Writhing tests count abdominal constrictions after an irritant is injected.

For data set [2], the system named is Rattus norvegicus. Nature of the data set: ED50 value was evaluated for antiinflammatory activity by carrageenan-induced rat paw edema method (CPE) on peroral administration. The class given is functional. The conditions noted are these: po. The procedure, abridged:
(§2)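 Male Wistar rats, 5 to 10 per dose, 4 to 5 doses per drug, given orally in 0.5% aqueous tragacanth. Edema was induced by subcutaneous carrageenin into the left hind paw. A rat counted as positive at ≥25% inhibition versus vehicle at 3 h. ED50 with 95% confidence limits was calculated by Litchfield-Wilcoxon, after a screen at 80 mg/kg.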

Data set [3] relates to Mus musculus. Nature of the data set: ED50 value was evaluated for analgesic activity by phenylquinone -induced writhing test in mice on peroral administration. In kind it is functional. The conditions noted are these: po. In a few lines: as §1
For data set [4], the system named is Rattus norvegicus. Nature of the data set: ED50 value was evaluated for antiinflammatory activity by carrageenan-induced rat paw edema method (CPE) on peroral administration; value may range from 12.71 to 51.24. In kind it is functional. Particulars: po. In a few lines: as §2
Background: The carrageenan paw model is a standard test of acute inflammation.

Data set [5] is described as follows: Evaluated for the acute lethal toxicity in mice on peroral administration of dose; value may range from 430 to 1236. In kind it is organism-based. Particulars: mouse, in vivo, po. In a few lines: (§3)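 Single oral dose, in 0.5% aqueous tragacanth, given to male Std:ddY mice. LD50 was derived from mortality over 7 days.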
Data set [6] in a line: Ratio between UD50 and ED50 in carrageenan paw edema was determined. In kind it is functional. In a few lines:
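Gastric UD50 (fasted male Wistar rats, single oral dose, stomach scored macroscopically at 6 h) was divided by oral CPE ED50 (male Wistar rats, paw carrageenin, ≥25% inhibition at 3 h, Litchfield-Wilcoxon).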

Data set [7] concerns Rattus norvegicus. Briefly: Evaluated for the UD50 value by gastric ulcer assay in rats on peroral administration of dose; value may range from 368-807. The class given is functional, Stomach. The procedure, abridged:
(§4)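 Male Wistar rats fasted for 24 h were given a single oral dose in 0.5% aqueous tragacanth and killed 6 h later. Stomachs were inspected macroscopically. UD50 is the dose producing ulcers in 50% of rats, taken from each compound's regression line.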

For data set [8], the system named is Mus musculus. Nature of the data set: ED50 value was evaluated for analgesic activity by phenylquinone -induced writhing test in ddN strain mice on peroral administration; value ranges from 32.7-76.20. Particulars: po. In kind it is functional.
Data set [9] relates to Rattus norvegicus. Briefly: Evaluated for the UD50 value by gastric ulcer assay in rats on peroral administration of dose; value ranges from 82.3-182. The class given is functional, Stomach. In a few lines:
as §4

Data set [10] deals with Rattus norvegicus. Briefly: ED50 value was evaluated for antiinflammatory activity by carrageenan-induced rat paw edema method (CPE) on peroral administration; value may range from 50.5 to 120.0. The class given is functional. Particulars: po. The procedure, abridged:
as §2

The test system of data set [11] is Mus musculus. Nature of the data set: ED50 value was evaluated for analgesic activity by phenylquinone -induced writhing test in mice on peroral administration; value may range from 35.3 to 283. The class given is functional. Particulars: po. In a few lines:
as §1

A short description of data set [12]: Evaluated for the acute lethal toxicity in mice on peroral administration of dose; value may range from 1539 to 2362. In kind it is organism-based. Particulars: mouse, in vivo, po. The procedure, abridged: as §3
Data set [13] has as its system Rattus norvegicus. Nature of the data set: ED50 value was evaluated for antiinflammatory activity by carrageenan-induced rat paw edema method (CPE) on peroral administration; value may range from 3.87 to 25.90. In kind it is functional. The conditions noted are these: po. The procedure, abridged:
as §2

Data set [14] concerns Rattus norvegicus. Nature of the data set: Evaluated for the UD50 value by gastric ulcer assay in rats on peroral administration of dose. The class given is functional, Stomach. In a few lines:
as §4

Data set [15] concerns Mus musculus. Briefly: ED50 value was evaluated for analgesic activity by phenylquinone -induced writhing test in mice on peroral administration; value may range from 20.6 to 66.0. The class given is functional. Particulars: po. In a few lines:
as §1

Data set [16] deals with Rattus norvegicus. Briefly: ED50 value was evaluated for antiinflammatory activity by carrageenan-induced rat paw edema method (CPE) on peroral administration; value may range from 39.61 to 80.81. Particulars: po. In kind it is functional. In a few lines:
as §2

Data set [17] deals with Rattus norvegicus. Nature of the data set: ED50 value was evaluated for antiinflammatory activity by carrageenan-induced rat paw edema method (CPE) on peroral administration; value may range from 7.05 to 37.13. In kind it is functional. Particulars: po. The procedure, abridged: as §2

For `CSc1nccc(Nc2ccc(CC(=O)O)cc2)n1`, the ED50 with Mus musculus [1] is greater than 100 mg/kg; in the data set with Rattus norvegicus [2] it was greater than 80 mg/kg.
In the case of `Cc1ccc(Nc2ccc(C(C)C(=O)O)cc2)nc1` (stereo not drawn), the median effective dose (ED50) in the data set with Mus musculus [3] is no less than 100 mg/kg; with Rattus norvegicus [2], no less than 80 mg/kg.
The corresponding values for `Cc1cccc(Nc2ccc(C(C)C(=O)O)cc2)n1` (stereo not drawn) are greater than 100 mg/kg and greater than 80 mg/kg.
`CC(C(=O)O)c1ccc(Nc2ccccc2)cc1` (stereo not drawn): the median effective dose (ED50) was greater than 100 mg/kg with Mus musculus [3] and 25.5 mg/kg with Rattus norvegicus [4].
`CC(C(=O)O)c1ccc(Nc2ccccn2)c(Cl)c1` (stereo not drawn) came in with an LD50 in [5] of 729 mg/kg. For the same compound, the Ratio in data set [6] is 41.6. For the same compound, the UD50 with Rattus norvegicus [7] was 545 mg/kg.
`CC(C)Cc1ccc(C(C)C(=O)O)cc1` (stereo not drawn) [IBUPROFEN] returned an ED50 in the data set with Mus musculus [8] of 50 mg/kg. The UD50 in the data set with Rattus norvegicus [9] stood at 124.6 mg/kg.
Take `CC(C(=O)O)c1ccc(Nc2ccc3ccccc3n2)cc1` (stereo not drawn): the figures for the median effective dose (ED50) with Mus musculus [3] and in the data set on Rattus norvegicus [2] were no less than 100 mg/kg and greater than 80 mg/kg, respectively.
In the case of `CC(C(=O)O)c1cccc(Nc2ccccn2)c1` (stereo not drawn), the ED50 is greater than 100 mg/kg in the data set with Mus musculus [3] and 77.9 mg/kg in the data set with Rattus norvegicus [10].
For the compound `CC(C(=O)O)c1ccc(Nc2ccc(Br)cn2)cc1` (stereo not drawn), the values for the ED50 in the data set with Rattus norvegicus [2] and with Mus musculus [11] were no less than 80 mg/kg and 100 mg/kg, respectively.
For the compound `CC(C(=O)O)c1ccc(Nc2ccccn2)cc1` (stereo not drawn), the median lethal dose (LD50) in data set [12] is 1910 mg/kg. The same compound came in with an ED50 with Rattus norvegicus [13] of 10 mg/kg. Further, in data set [6], the Ratio is greater than 64. The compound further returned a UD50 with Rattus norvegicus [14] greater than 640 mg/kg.
With `O=C(O)Cc1ccc(Nc2ccc3ccccc3n2)cc1`, the ED50 in the data set on Mus musculus [3] was no less than 100 mg/kg; with Rattus norvegicus [2] it was greater than 80 mg/kg.
The matching figures for `Cc1cc(Nc2ccc(CC(=O)O)cc2)ncn1`: greater than 100 mg/kg and greater than 80 mg/kg.
With `Cc1cccnc1Nc1ccc(C(C)C(=O)O)cc1` (stereo not drawn), the ED50 with Mus musculus [3] is no less than 100 mg/kg; in the data set on Rattus norvegicus [2], no less than 80 mg/kg.
For the compound `O=C(O)Cc1cccc(Nc2ccccn2)c1`, the values for the ED50 in the data set with Mus musculus [3] and with Rattus norvegicus [2] were no less than 100 mg/kg and greater than 80 mg/kg, respectively.
Regarding `Cc1cc(C(C)C(=O)O)ccc1Nc1ccccn1` (stereo not drawn), the median effective dose (ED50) with Rattus norvegicus [2] worked out at 16.8 mg/kg; in the data set on Mus musculus [15] it was 36.9 mg/kg.
Take `CC(C(=O)O)c1ccc(Nc2ccc([N+](=O)[O-])cn2)cc1` (stereo not drawn): the ED50 was no less than 100 mg/kg in the data set with Mus musculus [3] and 56.6 mg/kg with Rattus norvegicus [16].
For the compound `CC(C(=O)O)c1ccc(Nc2ccc(Cl)cn2)cc1` (stereo not drawn), the values for the ED50 in the data set on Mus musculus [3] and in the data set with Rattus norvegicus [2] were no less than 100 mg/kg and no less than 80 mg/kg, respectively.
The matching figures for `Cc1cc(Nc2ccc(C(C)C(=O)O)cc2)ncn1` (stereo not drawn): no less than 100 mg/kg and greater than 80 mg/kg.
Consider `CC(C(=O)O)c1ccc(Nc2ccccn2)cc1Cl` (stereo not drawn), for which the figures for the ED50 in the data set with Mus musculus [3] and in the data set with Rattus norvegicus [2] were no less than 100 mg/kg and no less than 80 mg/kg, respectively.
As for `O=C(O)Cc1ccc(Nc2ccccn2)cc1`, the 50% effective dose (ED50) with Mus musculus [3] is greater than 100 mg/kg; with Rattus norvegicus [17], 15.8 mg/kg.
In the case of `Cc1ccnc(Nc2ccc(C(C)C(=O)O)cc2)c1` (stereo not drawn), the ED50 is greater than 100 mg/kg in the data set on Mus musculus [3] and greater than 80 mg/kg with Rattus norvegicus [2].
Compound `O=C(O)Cc1ccc(Nc2ccncc2)cc1` returned an ED50 with Rattus norvegicus [2] greater than 80 mg/kg.
Regarding `CC(C(=O)O)c1ccc(Nc2ccncc2)cc1` (stereo not drawn), the ED50 was no less than 100 mg/kg in the data set on Mus musculus [3] and greater than 80 mg/kg in the data set on Rattus norvegicus [2].
